Tests used:
CYP2C9 = CYP2C9 (Homo sapiens, UniProt P11712); experiment: CYP inhibition, LC–MS/MS assay in human liver microsomes; type: in vitro ADME; conditions: pooled human liver microsomes, probe tolbutamide
In short: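 Follow-up CYP panel in pooled human liver microsomes with CYP-specific probe substrates; CYP-specific metabolites quantified by LC-MS/MS. Test compound at 10 μM. Percent inhibition reported.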

[1] = in vitro metabolism in human liver microsomes; type: in vitro ADME; conditions: 50 μM, 120 min
[2] = pharmacokinetics and oral bioavailability of S6821; type: in vivo, rat
[3] = 28-day dose-range finding toxicity study, diet; type: in vivo, rat; conditions: 28 days
In short: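 Crl:CD(SD) rats, 5/sex/group, fed test compound in the diet at 10, 30 or 100 mg/kg bw/day for 28 days, with a vehicle-diet control group of 5/sex. Assessed survival, clinical signs, body weight, food consumption, hematology, clinical chemistry, organ weights and gross pathology. Livers examined microscopically in the 0 and 100 mg/kg bw/day groups.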

[4] = toxicokinetics in 90-day toxicity study; type: in vivo, rat; conditions: for AUC(0-t) / Cmax: rat, plasma, po; for AUC(0-t): AUC0-24h
In short: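 In the 90-day dietary study (10, 30, 100 mg/kg bw/day), plasma taken at 6 time points over 24 h on Day 7, Week 6 and Week 13, assayed by validated LC-MS/MS. […] Accumulation ratio = AUC0-24h at Week 6 or 13 / Day 7.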

[5] = dose range-finding developmental toxicity study; type: in vivo, rat; conditions: 125, 250, 500, 1000 mg/kg bw/day oral gavage, gestation days 6-20
[6] = target: human bitter receptor hTAS2R8; conditions: antagonist; cited from earlier work
[7] = test system: human peripheral blood lymphocytes; experiment: in vitro chromosome aberration test; conditions: 200–1300 μg/mL, 3 or 21 hr exposure, ±S9
[8] = male, Sprague-Dawley, rat, plasma, iv, 1 mg/kg
[9] = male, Sprague-Dawley, rat, plasma, po, 10 mg/kg
[10] = male, Sprague-Dawley, rat, plasma, po, 30 mg/kg
[11] = male, Sprague-Dawley, rat, plasma, po, 100 mg/kg
[12] = female, Sprague-Dawley [Crl:CD(SD)], 10 mg/kg, Day 7, 10 mg/kg bw, F
[13] = female, Sprague-Dawley [Crl:CD(SD)], 10 mg/kg, Week 13, 10 mg/kg bw, F
[14] = female, Sprague-Dawley [Crl:CD(SD)], 30 mg/kg, Day 7, 30 mg/kg bw, F
[15] = female, Sprague-Dawley [Crl:CD(SD)], 30 mg/kg, Week 13, 30 mg/kg bw, F
[16] = female, Sprague-Dawley [Crl:CD(SD)], 100 mg/kg, Day 7, 100 mg/kg bw, F
[17] = female, Sprague-Dawley [Crl:CD(SD)], 100 mg/kg, Week 13, 100 mg/kg bw, F
[18] = female, Sprague-Dawley, 10 mg/kg, Week 6, 10 mg/kg bw, F
[19] = female, Sprague-Dawley, 30 mg/kg, Week 6, 30 mg/kg bw, F
[20] = female, Sprague-Dawley, 100 mg/kg, Week 6, 100 mg/kg bw, F
[21] = male, Sprague-Dawley [Crl:CD(SD)], 10 mg/kg, Day 7, 10 mg/kg bw, M
[22] = male, Sprague-Dawley [Crl:CD(SD)], 10 mg/kg, Week 13, 10 mg/kg bw, M
[23] = male, Sprague-Dawley [Crl:CD(SD)], 30 mg/kg, Day 7, 30 mg/kg bw, M
[24] = male, Sprague-Dawley [Crl:CD(SD)], 30 mg/kg, Week 13, 30 mg/kg bw, M
[25] = male, Sprague-Dawley [Crl:CD(SD)], 100 mg/kg, Day 7, 100 mg/kg bw, M
[26] = male, Sprague-Dawley [Crl:CD(SD)], 100 mg/kg, Week 13, 100 mg/kg bw, M
[27] = male, Sprague-Dawley, 10 mg/kg, Week 6, 10 mg/kg bw, M
[28] = male, Sprague-Dawley, 30 mg/kg, Week 6, 30 mg/kg bw, M
[29] = male, Sprague-Dawley, 100 mg/kg, Week 6, 100 mg/kg bw, M

CYP2C9, sequence (P11712 whole entry): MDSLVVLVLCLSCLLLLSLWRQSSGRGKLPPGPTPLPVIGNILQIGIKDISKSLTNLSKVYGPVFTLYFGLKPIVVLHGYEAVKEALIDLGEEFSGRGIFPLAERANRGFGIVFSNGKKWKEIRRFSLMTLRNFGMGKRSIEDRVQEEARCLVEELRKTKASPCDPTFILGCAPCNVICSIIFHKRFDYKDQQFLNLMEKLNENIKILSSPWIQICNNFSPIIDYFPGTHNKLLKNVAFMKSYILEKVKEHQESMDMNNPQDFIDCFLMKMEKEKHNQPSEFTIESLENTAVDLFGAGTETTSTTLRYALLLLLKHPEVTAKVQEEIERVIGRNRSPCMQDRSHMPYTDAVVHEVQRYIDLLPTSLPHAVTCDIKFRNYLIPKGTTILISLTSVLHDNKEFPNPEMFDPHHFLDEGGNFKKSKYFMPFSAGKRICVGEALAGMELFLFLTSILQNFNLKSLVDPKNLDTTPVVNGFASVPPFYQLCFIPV

## Cc1noc(C)c1Cn1cc(N2C(=O)CN(Cc3cccc(O)c3)C2=O)cn1 [S6821, 3-(1-((3,5-dimethylisoxazol-4-yl)methyl)-1H-pyrazol-4-yl)-1-(3-hydroxybenzyl)imidazolidine-2,4-dione]
CYP2C9
  inhibition at 10 µM: -3%
[1]
  parent S6821 remaining, peak area % of time 0: 75%
[2]; iv 1.0 mg/kg bw S6821
  AUC0-last/dose: 161 ng·h/mL/mg/kg
[2]; iv, body water 668 mL/kg
  Vss, times the total body water volume in the rat: 0.84 times
[2]; iv, hepatic blood flow 55.2 mL/min/kg
  CL as % of hepatic blood flow in the rat: 190%
[2]; [8]
  AUC(0-t): 161 ng·h/mL
  Cmax: 619 ng/mL
  Tmax: 4.8 min
  Vd: 0.563 L/kg
  clearance: 105 mL/min/kg
  half-life: 6 min
[2]; [9]
  AUC(0-t): 28 ng·h/mL
  Cmax: 12.3 ng/mL
  Tmax: 30 min
  bioavailability: 1.74%
  half-life: 120 min
[2]; [10]
  AUC(0-t): 201 ng·h/mL
  Cmax: 38.5 ng/mL
  Tmax: 30 min
  bioavailability: 4.16%
  half-life: 426 min
[2]; [11]
  AUC(0-t): 410 ng·h/mL
  Cmax: 68.1 ng/mL
  Tmax: 30 min
  bioavailability: 2.55%
  half-life: 258 min
[2]; oral gavage 10 mg/kg bw S6821
  AUC0-last/dose: 2.80 ng·h/mL/mg/kg
[2]; oral gavage 30 mg/kg bw S6821
  AUC0-last/dose: 6.70 ng·h/mL/mg/kg
[2]; oral gavage 100 mg/kg bw S6821
  AUC0-last/dose: 4.10 ng·h/mL/mg/kg
[3]; 10, 30, 100 mg/kg bw/day food ad-mix, male & female
  MTD: > 100 mg/kg bw/day
[3]; up to 100 mg/kg bw/day
  Findings: No test-article related findings
[4]; 100 mg/kg bw/day, females
  Cmax and AUC0-24h higher than predicted from a linear relationship: ~1.3 fold
[4]; 100 mg/kg bw/day, males
  Cmax and AUC0-24h lower than predicted from a linear relationship: ~32%
[4]; Day 7, 10 mg/kg bw, F
  AUC0-24h/dose: 12.2 ng·h/mL/mg/kg
  AUC0-24h Ratio: 1
  Cmax Ratio: 1
[4]; Day 7, 10 mg/kg bw, M
  AUC0-24h/dose: 11.8 ng·h/mL/mg/kg
  AUC0-24h Ratio: 1
  Cmax Ratio: 1
[4]; Day 7, 30 mg/kg bw, F
  AUC0-24h/dose: 14.5 ng·h/mL/mg/kg
  AUC0-24h Ratio: 3.5
  Cmax Ratio: 3.8
[4]; Day 7, 30 mg/kg bw, M
  AUC0-24h/dose: 9.83 ng·h/mL/mg/kg
  AUC0-24h Ratio: 2.5
  Cmax Ratio: 2.8
[4]; Day 7, 100 mg/kg bw, F
  AUC0-24h/dose: 15.0 ng·h/mL/mg/kg
  AUC0-24h Ratio: 12.3
  Cmax Ratio: 13.7
[4]; Day 7, 100 mg/kg bw, M
  AUC0-24h/dose: 8.44 ng·h/mL/mg/kg
  AUC0-24h Ratio: 7.2
  Cmax Ratio: 6.8
[4]; Week 6, 10 mg/kg bw, F
  ACUM Ratio: 0.93
  AUC0-24h/dose: 11.3 ng·h/mL/mg/kg
  AUC0-24h Ratio: 1
  Cmax Ratio: 1
[4]; Week 6, 10 mg/kg bw, M
  ACUM Ratio: 1.07
  AUC0-24h/dose: 12.6 ng·h/mL/mg/kg
  AUC0-24h Ratio: 1
  Cmax Ratio: 1
[4]; Week 6, 30 mg/kg bw, F
  ACUM Ratio: 0.76
  AUC0-24h/dose: 11.0 ng·h/mL/mg/kg
  AUC0-24h Ratio: 2.9
  Cmax Ratio: 2.8
[4]; Week 6, 30 mg/kg bw, M
  ACUM Ratio: 0.99
  AUC0-24h/dose: 9.77 ng·h/mL/mg/kg
  AUC0-24h Ratio: 2.3
  Cmax Ratio: 2.3
[4]; Week 6, 100 mg/kg bw, F
  ACUM Ratio: 0.87
  AUC0-24h/dose: 13.0 ng·h/mL/mg/kg
  AUC0-24h Ratio: 11.5
  Cmax Ratio: 15.1
[4]; Week 6, 100 mg/kg bw, M
  ACUM Ratio: 0.90
  AUC0-24h/dose: 7.58 ng·h/mL/mg/kg
  AUC0-24h Ratio: 6.0
  Cmax Ratio: 4.1
[4]; Week 13, 10 mg/kg bw, F
  ACUM Ratio: 1.02
  AUC0-24h/dose: 12.5 ng·h/mL/mg/kg
  AUC0-24h Ratio: 1
  Cmax Ratio: 1
[4]; Week 13, 10 mg/kg bw, M
  ACUM Ratio: 1.04
  AUC0-24h/dose: 12.3 ng·h/mL/mg/kg
  AUC0-24h Ratio: 1
  Cmax Ratio: 1
[4]; Week 13, 30 mg/kg bw, F
  ACUM Ratio: 0.79
  AUC0-24h/dose: 11.5 ng·h/mL/mg/kg
  AUC0-24h Ratio: 2.8
  Cmax Ratio: 2.4
[4]; Week 13, 30 mg/kg bw, M
  ACUM Ratio: 1.03
  AUC0-24h/dose: 10.2 ng·h/mL/mg/kg
  AUC0-24h Ratio: 2.5
  Cmax Ratio: 3.1
[4]; Week 13, 100 mg/kg bw, F
  ACUM Ratio: 1.11
  AUC0-24h/dose: 16.7 ng·h/mL/mg/kg
  AUC0-24h Ratio: 13.4
  Cmax Ratio: 12.9
[4]; Week 13, 100 mg/kg bw, M
  ACUM Ratio: 1.10
  AUC0-24h/dose: 9.25 ng·h/mL/mg/kg
  AUC0-24h Ratio: 7.5
  Cmax Ratio: 9.1
[4]; [12]
  AUC(0-t): 122 ng·h/mL
  Cmax: 7.22 ng/mL
[4]; [13]
  AUC(0-t): 125 ng·h/mL
  Cmax: 8.32 ng/mL
[4]; [14]
  AUC(0-t): 436 ng·h/mL
  Cmax: 27.7 ng/mL
[4]; [15]
  AUC(0-t): 344 ng·h/mL
  Cmax: 19.8 ng/mL
[4]; [16]
  AUC(0-t): 1500 ng·h/mL
  Cmax: 99 ng/mL
[4]; [17]
  AUC(0-t): 1670 ng·h/mL
  Cmax: 107 ng/mL
[4]; [18]
  AUC(0-t): 113 ng·h/mL
  Cmax: 6.34 ng/mL
[4]; [19]
  AUC(0-t): 331 ng·h/mL
  Cmax: 17.5 ng/mL
[4]; [20]
  AUC(0-t): 1300 ng·h/mL
  Cmax: 95.6 ng/mL
[4]; [21]
  AUC(0-t): 118 ng·h/mL
  Cmax: 6.05 ng/mL
[4]; [22]
  AUC(0-t): 123 ng·h/mL
  Cmax: 5.99 ng/mL
[4]; [23]
  AUC(0-t): 295 ng·h/mL
  Cmax: 16.7 ng/mL
[4]; [24]
  AUC(0-t): 305 ng·h/mL
  Cmax: 18.3 ng/mL
[4]; [25]
  AUC(0-t): 844 ng·h/mL
  Cmax: 41.4 ng/mL
[4]; [26]
  AUC(0-t): 925 ng·h/mL
  Cmax: 54.7 ng/mL
[4]; [27]
  AUC(0-t): 126 ng·h/mL
  Cmax: 10.7 ng/mL
[4]; [28]
  AUC(0-t): 293 ng·h/mL
  Cmax: 24.6 ng/mL
[4]; [29]
  AUC(0-t): 758 ng·h/mL
  Cmax: 43.7 ng/mL
[5]
  Findings: No maternal toxicity or effect on intrauterine growth up to 1000 mg/kg bw/day
[6]
  IC50: 35 nM
[7]
  Chromosome aberration (in vitro), Result: Negative

Source: paper PMC5615838 (Toxicology Reports, 2016)
